The text below walks through data of ChEMBL document CHEMBL4196136, “Chemical Constituents of Thai Citrus hystrix and Their Antiausterity Activity against the PANC-1 Human Pancreatic Cancer Cell Line” (J Nat Prod, 2018).

In data set [1] the test system is PSN1. The data set can be described thus: Antiausteritic activity against human PSN1 cells in nutrient-deprived medium measured after 24 hrs by WST8 assay. The format is functional. The procedure, abridged: (§1)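 Cells kept in DMEM with 10% FBS at 37 °C, 5% CO2. Seeded at 1.5 × 10^4 cells/well in DMEM for 24 h, washed twice with PBS, then exposed 24 h to serially diluted samples in DMEM or nutrient-deprived medium (NDM). Viability by WST-8 (3 h, A450) from three-well means. PC50 is the concentration killing 50% of cells in NDM without toxicity in DMEM.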

Data set [2] concerns PANC-1. The data set can be described thus: Antiausteritic activity against human PANC1 cells in nutrient-deprived medium measured after 24 hrs by WST8 assay. The format is functional. The procedure, abridged:
as §1

The test system of data set [3] is MIA PaCa-2. Kind of data set: Antiausteritic activity against human MIAPaCa2 cells in nutrient-deprived medium measured after 24 hrs by WST8 assay. The data set is classed as functional. The procedure, abridged: as §1
Data set [4] relates to MIA PaCa-2. Kind of data set: Cytotoxicity against human MIAPaCa2 cells in DMEM measured after 24 hrs by WST8 assay. The format is cell-based. The conditions noted are these: mia paca-2, 24 h. Summed up:
as §1

In data set [5] the test system is PSN1. Kind of data set: Cytotoxicity against human PSN1 cells in DMEM measured after 24 hrs by WST8 assay. The data set is classed as cell-based. The conditions noted are these: psn1, 24 h. Summed up:
as §1

Data set [6] concerns PANC-1. The data set can be described thus: Cytotoxicity against human PANC1 cells in DMEM measured after 24 hrs by WST8 assay. The format is cell-based. The conditions noted are these: panc-1, 24 h. The procedure, abridged: as §1
Data set [7] has as its system PANC-1. The data set can be described thus: Antimigratory activity in human PANC1 cells in DMEM assessed as cell migration at 10 uM after 24 hrs by wound healing assay (reference value: 95%). The format is functional.
The subject of data set [8] is PANC-1. Kind of data set: Antiausteritic activity against human PANC1 cells in nutrient deprived medium assessed as disintegration of cell organelles at 10 uM measured every 10 mins for 24 hrs by phase contrast microscopic method. The format is functional, cell-based. Summed up:
(§2)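 PANC-1 (2 × 10^5) attached overnight in complete medium, washed twice with PBS, treated with 10 μM in NDM. Held in a stage-top incubator at 37 °C, 5% CO2. Phase-contrast images taken every 10 min for 24 h.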

Data set [9] concerns PANC-1. The data set can be described thus: Antiausteritic activity against human PANC1 cells in nutrient deprived medium assessed as cell death at 10 uM measured every 10 mins for 24 hrs by phase contrast microscopic method. The format is functional, cell-based. The procedure, abridged:
as §2

For data set [10], the species on record is Homo sapiens. The data set can be described thus: Inhibition of AKT/mTOR signaling in human PANC1 cells in nutrient deprived medium assessed as effect on mTOR phosphorylation up to 5 uM measured within 6 hrs by Western blot analysis. The format is cell-based. The procedure, abridged: (§3)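 PANC-1 cells treated in nutrient-deprived medium. Proteins resolved by SDS-PAGE and transferred to PVDF. Membranes blocked, washed in PBS with 0.1% Tween 20, and incubated overnight with primary antibodies against p-Akt, Akt, p-mTOR and mTOR. GAPDH served as loading control.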

The test system of data set [11] is PANC-1. Kind of data set: Inhibition of colony formation in human PANC1 cells in DMEM at 25 uM after 10 days by crystal violet staining based assay relative to control. The data set is classed as functional. As to conditions: PANC-1, 240 h. Summed up: (§4)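 PANC-1 at 500 cells/well in DMEM, attached 24 h at 37 °C, 5% CO2. Treated with 12.5 or 25 μM in DMEM and grown 10 days. Cells washed with PBS, fixed with 4% formaldehyde, stained 15 min with crystal violet. Colony area measured; three replicates.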

In data set [12] the test system is PANC-1. The data set can be described thus: Inhibition of colony formation in human PANC1 cells in DMEM at 12.5 uM after 10 days by crystal violet staining based assay. The data set is classed as functional, cell-based. Summed up:
as §4

For data set [13], the system named is PANC-1. Kind of data set: Antiausteritic activity against human PANC1 cells in nutrient deprived medium assessed as cell shrinkage at 10 uM measured every 10 mins […] by phase contrast microscopic method. The data set is classed as functional, cell-based. Summed up:
as §2

Data set [14] concerns PANC-1. The data set can be described thus: Antiausteritic activity against human PANC1 cells in nutrient deprived medium assessed as cell death at 25 uM after 24 hrs by ethidium bromide/acridine orange staining based microscopic method relative to control. The data set is classed as functional. Summed up:
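PANC-1 cells seeded at 2 × 10^5 per 30 mm dish, attached overnight, PBS-washed twice, then exposed to compound in nutrient-deprived medium (NDM) for 24 h in humidified CO2 incubator. Acridine orange/ethidium bromide double stain added 15 min in dark; fluorescence (red/green) and phase-contrast images taken at 20× objective; red-fluorescing, morphologically altered cells scored as dead.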

Data set [15] relates to PANC-1. Kind of data set: Antiausteritic activity against human PANC1 cells in nutrient deprived medium assessed as induction of morphological changes at 6.25 to 25 uM after 24 hrs by ethidium bromide/acridine orange staining based microscopic method. The format is functional, cell-based. Summed up: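 PANC-1 (2 × 10^5) seeded in 30 mm dishes overnight, washed twice with PBS, treated in NDM for 24 h in humidified CO2 incubator. Acridine orange/ethidium bromide double stain, 15 min in the dark. Fluorescence (red/green) and phase-contrast imaging at 20× objective.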

Data set [16] deals with PANC-1. The data set can be described thus: Antiausteritic activity against human PANC1 cells in nutrient deprived medium assessed as plasma blebbing at 10 uM measured every 10 mins […] by phase contrast microscopic method. The data set is classed as functional, cell-based. Summed up: as §2
Data set [17] deals with PANC-1. Kind of data set: Reduction in total AKT expression in human PANC1 cells in nutrient deprived medium at up to 5 uM measured within 6 hrs by Western blot analysis. The data set is classed as functional, cell-based. Summed up:
as §3

Calls of active or inactive are those of the source. The rule behind the calls is not given here.

As for `C/C(=C\COc1c2ccoc2cc2oc(=O)ccc12)CC[C@@H](O)C(C)(C)O`, the PC50 in [1] turned out to be 76.1 µM; in data set [2], 76.5 µM; in data set [3] it was 49.4 µM. Moreover, the Activity result in data set [4], in data set [5] and in data set [6] was “Non-Toxic” each time.

In the case of `COC(C)(C)[C@H](O)COc1c2ccoc2cc2oc(=O)ccc12`, the PC50 amounted to 89.7 µM in data set [1], 89.6 µM in data set [2] and 87 µM in data set [3]. Moreover, the Activity entry in data set [4], in [5] and in [6] was “Non-Toxic” throughout.

Consider `COC(C)(C)[C@H](O)CC/C(C)=C/COc1c2ccoc2cc2oc(=O)ccc12`, for which the PC50 in [1] was 37.8 µM; in data set [2], 37.8 µM; in [3], 37.1 µM. The Activity result in [4], in [5] and in [6] was “Non-Toxic” in each case.

As to `C=C(C)[C@@H](O)COc1c2ccoc2cc2oc(=O)ccc12`, the results for the PC50 in data set [1], in data set [2] and in [3] were above 100 µM, 86.6 µM and above 100 µM, respectively. The Activity result in [4], in [5] and in data set [6] was “Non-Toxic” each time.

For the compound `CO[C@@H](COc1c2ccoc2cc2oc(=O)ccc12)C(C)(C)O`, the PC50 amounted to 40.6 µM in data set [1], 18.8 µM in [2] and 51.1 µM in data set [3]. Also, the Activity entry in data set [4], in data set [5] and in [6] was “Non-Toxic” each time.

Take `COc1cc(C[C@H]2C(=O)OC[C@@H]2Cc2ccc(OC)c(OC)c2)ccc1O` [ARCTIGENIN]: the PC50 turned out to be 0.7 µM in data set [1], 0.7 µM in data set [2] and 1.9 µM in [3].

On to `CC(C)=CCC/C(C)=C/COc1c2ccoc2cc2oc(=O)ccc12` [BERGAMOTTIN], for which the Activity in [7] is 30%; in data set [1], “Dose-dependent effect”; in [2] it was “Dose-dependent effect”; in [14] it was 100%; in data set [3], “Dose-dependent effect”; in data set [4] it was “Non-Toxic”. The Activity entry in [5] and in data set [6] was “Non-Toxic” throughout. The result in data set [8], in [9], in [13], in data set [15], in data set [16] and in data set [17] was Active. Also, the inhibition entry in [10] and in data set [12] was “Active” in each case. Moreover, the inhibition at 25 µM in data set [11] was 100%. Also, the PC50 in [1] was determined as 9.4 µM; in [2], 4.6 µM; in data set [3], 2.2 µM.

As for `CC(C)=CCOc1c2ccoc2cc2oc(=O)ccc12` [ISOIMPERATORIN], the PC50 worked out at 41.7 µM in data set [1], 41.2 µM in [2] and 37.2 µM in data set [3]. Moreover, the Activity result in data set [4], in [5] and in data set [6] was “Non-Toxic” each time.

With `CC(C)(O)[C@H](O)COc1c2ccoc2cc2oc(=O)ccc12` [OXYPEUCEDANIN HYDRATE], the PC50 in data set [1] came out at 89.7 µM; in [2] it was 41.2 µM; in data set [3] it was 79.4 µM. The Activity result in [4], in data set [5] and in data set [6] was “Non-Toxic” in each case.

For the compound `CC1(C)O[C@H]1COc1c2ccoc2cc2oc(=O)ccc12` [OXYPEUCEDANIN], the PC50 in [1] was 74.6 µM; in [2], 76.5 µM; in data set [3], 38 µM. Besides, the Activity result in [4], in [5] and in data set [6] was “Non-Toxic” each time.

Regarding `O=c1ccc2ccc(O)cc2o1` [UMBELLIFERONE], the PC50 in [1], in data set [2] and in data set [3] was above 100 µM in each case. Further, the Activity result in data set [4], in [5] and in [6] was “Non-Toxic” throughout.
